Tests used:
LoxA [1] = assay: LoxA substrate preference; assay type: biochemical, Pseudomonas aeruginosa; conditions: initial rate at 10 μM substrate, pH 7.0, relative to AA
How it was run: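 His6-tagged LoxA was expressed in E. coli BL21(DE3), purified on Ni-NTA, and dosed by iron content. About 7 nM enzyme started each reaction. Each fatty acid substrate was C18 HPLC-purified and used at 10 μM in 25 mM HEPES pH 7.0 without Triton X-100. Initial rate of conjugated diene formation was followed at 234 nm (ε 25000 M−1cm−1) and expressed relative to the AA rate.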

5-LOX = target: T1, 5-LOX (Homo sapiens, UniProt P09917); assay: Human LOX isozyme specificity screen, 5-LOX; assay type: biochemical; conditions: 25 μM inhibitor, 10 μM AA
T1 sequence (P09917 1-674): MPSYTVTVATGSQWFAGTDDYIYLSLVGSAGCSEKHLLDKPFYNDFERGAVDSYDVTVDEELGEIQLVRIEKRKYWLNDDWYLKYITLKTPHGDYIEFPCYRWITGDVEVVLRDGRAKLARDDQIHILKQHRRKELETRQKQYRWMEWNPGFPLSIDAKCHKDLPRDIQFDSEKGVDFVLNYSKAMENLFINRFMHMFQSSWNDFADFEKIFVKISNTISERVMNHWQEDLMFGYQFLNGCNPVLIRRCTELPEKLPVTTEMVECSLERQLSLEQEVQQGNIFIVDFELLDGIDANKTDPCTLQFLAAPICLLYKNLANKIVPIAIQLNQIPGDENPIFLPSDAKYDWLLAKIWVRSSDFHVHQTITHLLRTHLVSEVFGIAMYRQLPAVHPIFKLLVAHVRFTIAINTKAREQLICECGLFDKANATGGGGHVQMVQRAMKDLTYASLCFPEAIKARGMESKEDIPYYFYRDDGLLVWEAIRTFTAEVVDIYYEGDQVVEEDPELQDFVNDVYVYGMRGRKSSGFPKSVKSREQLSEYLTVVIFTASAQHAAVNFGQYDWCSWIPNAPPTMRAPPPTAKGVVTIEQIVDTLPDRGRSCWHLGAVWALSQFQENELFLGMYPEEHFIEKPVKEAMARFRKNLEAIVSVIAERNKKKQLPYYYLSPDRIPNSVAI

12-LOX = target: T2, 12-LOX (Homo sapiens, UniProt P18054); assay: Human LOX isozyme specificity screen, 12-LOX; assay type: biochemical; conditions: 25 μM inhibitor, 10 μM AA
T2 sequence (P18054 1-663): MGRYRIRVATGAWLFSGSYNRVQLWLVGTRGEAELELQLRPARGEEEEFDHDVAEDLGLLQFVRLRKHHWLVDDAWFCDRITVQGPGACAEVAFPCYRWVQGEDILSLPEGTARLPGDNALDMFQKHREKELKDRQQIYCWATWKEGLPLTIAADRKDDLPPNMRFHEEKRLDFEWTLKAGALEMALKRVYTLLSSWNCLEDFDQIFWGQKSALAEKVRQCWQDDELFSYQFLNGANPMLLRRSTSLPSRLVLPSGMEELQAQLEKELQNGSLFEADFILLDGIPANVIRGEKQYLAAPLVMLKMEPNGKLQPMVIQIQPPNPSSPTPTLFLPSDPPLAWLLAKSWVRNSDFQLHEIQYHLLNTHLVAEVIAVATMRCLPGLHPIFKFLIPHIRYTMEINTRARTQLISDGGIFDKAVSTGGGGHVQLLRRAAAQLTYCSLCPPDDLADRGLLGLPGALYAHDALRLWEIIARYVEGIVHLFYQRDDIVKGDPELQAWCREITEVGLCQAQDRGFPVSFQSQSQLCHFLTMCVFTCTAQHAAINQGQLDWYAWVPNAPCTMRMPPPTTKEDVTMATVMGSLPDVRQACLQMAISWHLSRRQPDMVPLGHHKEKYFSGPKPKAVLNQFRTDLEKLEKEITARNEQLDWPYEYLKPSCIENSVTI

15-LOX-1 = target: T3, 15-LOX-1 (Homo sapiens, UniProt P16050); assay: Human LOX isozyme specificity screen, 15-LOX-1; assay type: biochemical; conditions: 25 μM inhibitor, 10 μM AA
T3 sequence (P16050 1-662): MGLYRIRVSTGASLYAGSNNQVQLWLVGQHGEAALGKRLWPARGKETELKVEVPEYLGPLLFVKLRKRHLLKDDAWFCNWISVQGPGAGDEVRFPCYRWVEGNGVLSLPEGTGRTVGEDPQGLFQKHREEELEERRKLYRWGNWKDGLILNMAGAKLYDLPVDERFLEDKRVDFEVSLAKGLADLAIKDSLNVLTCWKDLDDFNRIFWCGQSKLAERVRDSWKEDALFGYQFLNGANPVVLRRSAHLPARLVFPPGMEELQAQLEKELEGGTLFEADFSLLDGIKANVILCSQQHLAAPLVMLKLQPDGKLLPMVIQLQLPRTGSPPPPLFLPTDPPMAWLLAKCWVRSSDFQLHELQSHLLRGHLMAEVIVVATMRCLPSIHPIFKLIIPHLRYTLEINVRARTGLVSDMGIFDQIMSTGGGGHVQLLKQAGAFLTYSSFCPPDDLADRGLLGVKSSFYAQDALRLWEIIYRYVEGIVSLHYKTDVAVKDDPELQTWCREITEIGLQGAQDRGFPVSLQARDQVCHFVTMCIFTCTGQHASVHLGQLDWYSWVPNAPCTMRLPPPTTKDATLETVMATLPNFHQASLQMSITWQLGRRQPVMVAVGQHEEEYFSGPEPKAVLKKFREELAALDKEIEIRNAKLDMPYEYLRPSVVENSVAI

15-LOX-2 = target: T4, 15-LOX-2 (Homo sapiens, UniProt O15296); assay: Human LOX isozyme specificity screen, 15-LOX-2; assay type: biochemical; conditions: 25 μM inhibitor, 10 μM AA
T4 sequence (O15296 1-676): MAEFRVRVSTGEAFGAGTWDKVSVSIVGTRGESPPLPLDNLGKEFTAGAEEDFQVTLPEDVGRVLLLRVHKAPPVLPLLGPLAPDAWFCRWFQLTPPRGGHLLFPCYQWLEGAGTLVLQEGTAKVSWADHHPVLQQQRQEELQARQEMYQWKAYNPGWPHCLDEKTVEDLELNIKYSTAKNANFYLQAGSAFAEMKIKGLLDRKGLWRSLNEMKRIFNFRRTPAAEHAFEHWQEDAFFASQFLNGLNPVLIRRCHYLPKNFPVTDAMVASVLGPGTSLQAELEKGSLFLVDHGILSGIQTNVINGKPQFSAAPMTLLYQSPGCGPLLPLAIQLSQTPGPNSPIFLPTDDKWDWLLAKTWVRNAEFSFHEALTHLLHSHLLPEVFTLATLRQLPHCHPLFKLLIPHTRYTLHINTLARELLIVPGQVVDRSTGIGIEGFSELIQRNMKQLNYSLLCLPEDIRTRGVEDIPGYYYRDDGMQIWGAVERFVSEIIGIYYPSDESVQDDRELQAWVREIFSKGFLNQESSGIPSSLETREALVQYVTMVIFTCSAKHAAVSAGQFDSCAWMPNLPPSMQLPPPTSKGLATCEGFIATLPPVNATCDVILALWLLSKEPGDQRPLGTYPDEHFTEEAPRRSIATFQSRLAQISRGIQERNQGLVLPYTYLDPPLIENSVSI

LoxA [2] = assay: LoxA inhibition, manual cuvette assay; assay type: biochemical, Pseudomonas aeruginosa; conditions: for single-point screen inhibition percentage, LoxA: 25 μM inhibitor, 10 μM AA; for selectivity for LoxA versus human LOX isozymes: from single-point screens at 25 μM

Compound | % AA Rate (10 μM) (LoxA [1]) | single-point screen inhibition percentage, 5-LOX (5-LOX) [%] | single-point screen inhibition percentage, 12-LOX (12-LOX) [%] | single-point screen inhibition percentage, 15-LOX-l (15-LOX-1) [%] | single-point screen inhibition percentage, 15-LOX-2 (15-LOX-2) [%] | single-point screen inhibition percentage, LoxA (LoxA [2]) [%] | selectivity for LoxA versus human LOX isozymes (LoxA [2]) | IC50 (LoxA [2]; read-out: LoxA IC50, manual cuvette assay, pH 7.0, 10 μM AA) [µM] | IC50 value against LoxA (LoxA [2]; compared with the human enzymes)
CC/C=C\C/C=C\C/C=C\CCCCCCCC(=O)O [ALA] | 78(10) % | – | – | – | – | – | – | – | –
CCCCC/C=C\C/C=C\C/C=C\CCCCCCC(=O)O [DGLA, Dihomo-gamma-linolenic acid] | 44(10) % | – | – | – | – | – | – | – | –
CC/C=C\C/C=C\C/C=C\C/C=C\C/C=C\C/C=C\CCC(=O)O [DHA] | 72(10) % | – | – | – | – | – | – | – | –
CCCCC/C=C\C/C=C\CCCCCCCCCC(=O)O [EDA] | 33(10) % | – | – | – | – | – | – | – | –
CC/C=C\C/C=C\C/C=C\C/C=C\C/C=C\CCCC(=O)O [EPA] | 61(10) % | – | – | – | – | – | – | – | –
CCCCC/C=C\C/C=C\C/C=C\CCCCC(=O)O [GLA] | 44(10) % | – | – | – | – | – | – | – | –
Nc1ncnc2c1c(-c1ccc(Oc3ccccc3)cc1)cn2C1CCCC1 [NCGC00015280] | – | 42 | 38 | 51 | 0 | 86 | – | – | –
Fc1ccc(C(OCCN2CCN(CCCc3ccccc3)CC2)c2ccc(F)cc2)cc1 [NCGC00015300] | – | 41 | 48 | 65 | 13 | 83 | – | – | –
O=C1NCN(c2ccccc2)C12CCN(CCCC(c1ccc(F)cc1)c1ccc(F)cc1)CC2 [NCGC00015424] | – | 74 | 63 | 76 | 21 | 87 | selectivity towards LoxA over 12-LOX and 15-LOX-2 and not the other human isozymes | – | –
O=c1[nH]c2ccccc2n1C1CCN(CCCC(c2ccc(F)cc2)c2ccc(F)cc2)CC1 [NCGC00015802] | – | 80 | 50 | 69 | 16 | 90 | selectivity towards LoxA over 12-LOX, 15-LOX-1, and 15-LOX-2 | – | –
Fc1ccc(C(c2ccc(F)cc2)N2CCN(C/C=C\c3ccccc3)CC2)cc1 [NCGC00018102] | – | 96 | 25 | 65 | 0 | 86 | selectivity towards LoxA over 12-LOX, 15-LOX-1, and 15-LOX-2 | 4.5 ± 0.4 | –
CC/C(=C(\c1ccccc1)c1ccc(OCCN(C)C)cc1)c1ccccc1 [NCGC00024928] | – | 79 | 39 | 73 | 8 | 82 | – | – | –
COC(=O)[C@H]1[C@H]2C[C@@H]3c4[nH]c5cc(OC)ccc5c4CCN3C[C@H]2C[C@@H](OC(=O)c2cc(OC)c(OC)c(OC)c2)[C@@H]1OC [NCGC00091250] | – | 37 | 23 | 57 | 5 | 69 | – | – | –
CN[C@H]1CC[C@@H](c2ccc(Cl)c(Cl)c2)c2ccccc21.Cl [NCGC00092386] | – | 83 | 26 | 51 | 5 | 76 | – | – | –
CC(C)(C)c1ccc(C(=O)CCCN2CCC(OC(c3ccccc3)c3ccccc3)CC2)cc1 [NCGC00164603] | – | 23 | 33 | 76 | 0 | 95 | – | – | –
O=C(CCCCCN1CCN(c2ccccc2-c2ccccc2)CC1)NC1CCCc2ccccc21 (stereo not shown) [NCGC00186032] | – | 78 | 36 | 57 | 5 | 87 | – | – | –
CC(Cc1ccc(O)c(O)c1)C(C)Cc1ccc(O)c(O)c1 (stereo not shown) [NDGA, nordihydroguaiaretic acid, reference compound] | – | – | – | – | – | – | – | – | comparable to the values obtained against the human enzymes

Source: PMC7249612 (Biochemistry, 2016)
